# Measurements from publication PMC6863163 (Journal of neuro-oncology, 2019).
# Where “and” joins values, the source holds several entries; their conditions need not be identical. Identical values can stand only once. Like-named read-outs stand apart in the source and are kept apart here.
# What was measured:
# [1] = assay type: in vivo, human
# In short: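 Patients took oral ribociclib, 600 mg/day, for 8–21 days, with the last dose 4–8 h before surgery. Baseline blood was drawn before treatment and again within 1 h before surgery, then split into plasma and buffy coat. CSF was collected during surgery when feasible. Tumor core and infiltrating regions were located by stealth MRI and frozen. Total drug was measured by validated LC–MS/MS. Unbound drug equals fraction unbound × total.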
# [2] = assay type: in vitro ADME, human
# In short: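 Plasma and tumor homogenate came from patients dosed at ribociclib 600 mg/day for 8–21 days. Samples were collected 4–8 h after the last pre-surgical dose. Fraction unbound was determined by equilibrium dialysis across a 5-kDa cutoff regenerated cellulose membrane.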
# [3] = Safety monitoring, adverse events graded by NCI CTCAE version 4.0; assay type: in vivo, human; details: for Cough / Creatinine increased / Edema, limbs / Gait disturbance / Generalized muscle weakness / Hyperglycemia / Musculoskeletal and connective tissue disorder—other: muscle pain / Nausea / Peripheral sensory neuropathy / Psychosis / Insomnia: count, prior to surgery and during treatment phase
# In short: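 Participants with recurrent GBM took oral ribociclib, 600 mg once daily, for 8–21 days before resection. Rb-positive cases then continued on 21 days on and 7 days off per 28-day cycle. Throughout treatment, staff monitored complete blood counts, blood chemistry, 12-lead ECG, vital signs, Karnofsky status and physical exam. Adverse events were graded by NCI CTCAE v4.0 and assessed for expectedness and drug attribution.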
# recurrent GBM [4] = test: Disease progression; assay type: in vivo, human; details: for PFS from start of Ribociclib: 600 mg/day, 21-days-on, 7-days-off after surgery; for OS from second surgery: other regimens off-study after progression
# In short: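 Patients with Rb-positive recurrent tumors continued oral ribociclib, 600 mg/day, 21 days on and 7 days off per 28-day cycle, until progression or unacceptable toxicity. Follow-up MRI, including perfusion and diffusion-weighted images, was done after every two cycles. Progression was judged by the Response Assessment in Neuro-Oncology (RANO) criteria.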
# RbS807/811 = test: Immunohistochemistry for phospho-Rb in paired tumor specimens; assay type: in vivo, human
# Rb phosphorylation [5] = details: cultured cells, in vitro; cited from earlier work
# cell growth = details: suppression of cell growth in vitro; no reference given; cited from earlier work
# [6] = cited from earlier work
# Rb phosphorylation [7] = details: 900 mg/day for 5 days before surgery, 12 patients; ref Tien et al. 37; cited from earlier work
# cell proliferation = details: 900 mg/day for 5 days before surgery, 12 patients; ref Tien et al. 37; cited from earlier work
# recurrent GBM [8] = details: three of 17 patients with recurrent GBM; 150 mg or 200 mg twice daily; cited from earlier work
# [9] = test system: recurrent Rb-positive GBM; details: 22 patients, 125 mg/day, 21-days-on, 7-days-off; cited from earlier work
# GBM cell proliferation = details: 7 days before surgery, 4 matched samples; ref Taylor et al. 34; cited from earlier work
# [10] = enhancing tumor, subject RIBO-001, mean of specimens
# [11] = enhancing tumor, subject RIBO-003, mean of specimens
# [12] = mean across all specimens, 600 mg QD 8–21 days
# [13] = mean ± SD, all tumor specimens of three subjects
# [14] = mean ± SD, assuming tumor tissue density of 1.04 g/mL
# [15] = non-enhancing tumor, subject RIBO-001, mean of specimens
# [16] = tumor core, subject RIBO-002, mean of specimens
# [17] = tumor core, subject RIBO-003, mean of specimens
structure (smiles),measurement,setting,value
CN(C)C(=O)c1cc2cnc(Nc3ccc(N4CCNCC4)cn3)nc2n1C1CCCC1 [ribociclib],Mean unbound ribociclib concentration in CSF,"[1]; 600 mg QD 8–21 days, one CSF sample",0.632 µM and 0.63 µM
same,Ribociclib CSF concentration relative to the IC50 for inhibition of CDK4/6,[1]; CSF,> fivefold
same,Total ribociclib (CSF ribociclib concentration),"[1]; CSF collected during surgery, subject RIBO-003, 600 mg QD, 14 days",0.63 µM
same,Total drug tumor (mean concentration),[1]; [10],17.97 nmol/g
same,Unbound drug tumor (mean concentration),[1]; [10],0.79 nmol/g
same,Total drug tumor (mean concentration),"[1]; enhancing tumor, subject RIBO-002, mean of specimens",24.73 nmol/g
same,Total drug tumor (mean concentration),[1]; [11],29.99 nmol/g
same,Unbound drug tumor (mean concentration),[1]; [11],1.29 nmol/g
same,Kp,"[1]; human, CSF / unbound plasma, oral, 600 mg/day, CSF/unbound plasma concentration ratio, one patient, 0.63/0.49",1.29
same,Mean unbound ribociclib concentration in MRI-enhancing tumor,[1]; [12],1.242 nmol/g
same,Mean unbound ribociclib concentration in MRI-non-enhancing tumor,[1]; [12],0.484 nmol/g and 0.48 nmol/g
same,Mean unbound ribociclib concentration in tumor core,[1]; [12],1.526 nmol/g
same,Mean concentration of unbound ribociclib in MRI-enhancing tumor or core,"[1]; mean across all subjects, reported herein, 600 mg/day",1.33 nmol/g
same,Mean unbound ribociclib concentration in plasma,"[1]; mean across participants, 600 mg QD 8–21 days",0.337 µM
same,Tumor tissue concentration of total ribociclib,[1]; [13],23.42 ± 10.79 nmol/g
same,Tumor tissue concentration of unbound ribociclib,[1]; [13],1.24 ± 0.64 nmol/g
same,Tumor tissue concentration of total ribociclib,[1]; [14],24.36 ± 11.22 µM
same,Unbound ribociclib intra-tumor drug concentration,[1]; [14],1.29 ± 0.67 µM
same,Unbound concentration in non-enhancing tumor relative to the IC50 for inhibition of CDK4/6,[1]; non-enhancing tumor,> fivefold
same,Total drug tumor (mean concentration),[1]; [15],8.86 nmol/g
same,Unbound drug tumor (mean concentration),[1]; [15],0.48 nmol/g
same,Total ribociclib,"[1]; plasma, day of surgery, subject RIBO-001, 600 mg QD, 8 days before surgery",3.65 µM
same,Total ribociclib,"[1]; plasma, day of surgery, subject RIBO-002, 600 mg QD, 12 days before surgery",1.26 µM
same,Total ribociclib,"[1]; plasma, day of surgery, subject RIBO-003, 600 mg QD, 14 days before surgery",5.44 µM
same,Total ribociclib,"[1]; tumor core specimen, subject RIBO-001, 600 mg QD, 8 days, 4–8 h after last dose",16.30 nmol/g
same,Total drug tumor (mean concentration),"[1]; tumor core, subject RIBO-001",16.30 nmol/g
same,Unbound drug tumor (mean concentration),"[1]; tumor core, subject RIBO-001",0.82 nmol/g
same,Total drug tumor (mean concentration),[1]; [16],33.03 nmol/g
same,Unbound drug tumor (mean concentration),[1]; [16],2.11 nmol/g
same,Total drug tumor (mean concentration),[1]; [17],21.65 nmol/g
same,Unbound drug tumor (mean concentration),[1]; [17],1.30 nmol/g
same,Fraction unbound,"[2]; enhancing tumor specimens, subject RIBO-001",3.9%
same,Fraction unbound,"[2]; enhancing tumor specimens, subject RIBO-002",6.4% and 5.8% and 5.4%
same,Fraction unbound,"[2]; enhancing tumor specimens, subject RIBO-003",4.1% and 4.3%
same,Fraction unbound,"[2]; human, plasma, Fraction unbound, subject RIBO-001",0.102
same,Fraction unbound,"[2]; human, plasma, Fraction unbound, subject RIBO-002",0.119
same,Fraction unbound,"[2]; human, plasma, Fraction unbound, subject RIBO-003",0.09
same,Fraction unbound,"[2]; non-enhancing tumor specimens, subject RIBO-001",4.2%
same,Fraction unbound,"[2]; tumor core specimens, subject RIBO-003",6.3%
same,Grade of all observed adverse events,"[3]; CTCAE v4.0, three participants, 600 mg/day",≤ 2 grade
same,Cough,[3]; Grade 1,1
same,Creatinine increased,[3]; Grade 1,0
same,"Edema, limbs",[3]; Grade 1,1
same,Gait disturbance,[3]; Grade 1,0
same,Generalized muscle weakness,[3]; Grade 1,0
same,Hyperglycemia,[3]; Grade 1,0
same,Musculoskeletal and connective tissue disorder—other: muscle pain,[3]; Grade 1,1
same,Nausea,[3]; Grade 1,1
same,Peripheral sensory neuropathy,[3]; Grade 1,1
same,Psychosis,[3]; Grade 1,1
same,Creatinine increased,[3]; Grade 2,1
same,"Edema, limbs",[3]; Grade 2,0
same,Gait disturbance,[3]; Grade 2,1
same,Generalized muscle weakness,[3]; Grade 2,1
same,Hyperglycemia,[3]; Grade 2,1
same,Insomnia,[3]; Grade 2,1
same,Musculoskeletal and connective tissue disorder—other: muscle pain,[3]; Grade 2,0
same,Nausea,[3]; Grade 2,0
same,Peripheral sensory neuropathy,[3]; Grade 2,0
same,Cough,[3]; Total,1
same,Creatinine increased,[3]; Total,1
same,"Edema, limbs",[3]; Total,1
same,Gait disturbance,[3]; Total,1
same,Generalized muscle weakness,[3]; Total,1
same,Hyperglycemia,[3]; Total,1
same,Insomnia,[3]; Total,1
same,Musculoskeletal and connective tissue disorder—other: muscle pain,[3]; Total,1
same,Nausea,[3]; Total,1
same,Peripheral sensory neuropathy,[3]; Total,1
same,Psychosis,[3]; Total,1
same,Serious adverse events,"[3]; three participants, 600 mg/day",No participants experienced serious adverse events
same,Withdrawal from the study due to adverse events,"[3]; three participants, 600 mg/day",No participants withdrew
same,Disease progression,"recurrent GBM [4]; all three participants, ribociclib monotherapy",all experienced early disease progression
same,PFS from start of Ribociclib,recurrent GBM [4]; participant 001,2 months
same,OS from second surgery,recurrent GBM [4]; participant 001,10 months
same,PFS from start of Ribociclib,recurrent GBM [4]; participant 002,5 months
same,OS from second surgery,recurrent GBM [4]; participant 002,19 months
same,PFS from start of Ribociclib,recurrent GBM [4]; participant 003,2 months
same,OS from second surgery,recurrent GBM [4]; participant 003,12 months
same,Inhibition of tumor tissue CDK4/6 activity (phospho-Rb IHC) or cell proliferation (Ki-67 IHC),"RbS807/811; 600 mg/day monotherapy, archived vs post-ribociclib tumor tissue",did not consistently inhibit
same,"Proportion of phospho-Rb-positive tumor cells and phospho-Rb histoscores, ribociclib-treated vs. baseline tumors","RbS807/811; 8–21 days of ribociclib 600 mg/day, three subjects, Fig. S1A",Two of the three subjects showed a decrease
same,Ribociclib (total drug) sufficient to suppress Rb phosphorylation,Rb phosphorylation [5],200 nM
same,GI50,cell growth,276 nM
same,Mean unbound ribociclib fraction in plasma,[6]; CV = 17.6%,12.7%
same,Mean unbound ribociclib fraction in tumor tissues,[6]; CV = 23%,4.6%
same,"Change in Rb phosphorylation, archived vs post-ribociclib tumor",Rb phosphorylation [7],significant decrease
same,"Change in cell proliferation, archived vs post-ribociclib tumor",cell proliferation,significant decrease
CCN1CCN(Cc2ccc(Nc3ncc(F)c(-c4cc(F)c5nc(C)n(C(C)C)c5c4)n3)nc2)CC1 [abemaciclib],Best response: duration of stable disease,recurrent GBM [8],≥ 24 weeks
CC(=O)c1c(C)c2cnc(Nc3ccc(N4CCNCC4)cn3)nc2n(C2CCCC2)c1=O [palbociclib],Median PFS,[9],5.1 weeks
same,OS,[9],15.4 weeks
same,Change in GBM cell proliferation by Ki-67 IHC,GBM cell proliferation,did not produce significant changes
same,Tumor drug concentrations vs pharmacologically active level,GBM cell proliferation,exceeded those felt to be pharmacologically active
